# Source: ChEMBL document CHEMBL1806459, “Discovery of N-(1-ethylpropyl)-[3-methoxy-5-(2-methoxy-4-trifluoromethoxyphenyl)-6-methyl-pyrazin-2-yl]amine 59 (NGD 98-2): an orally active corticotropin releasing factor-1 (CRF-1) receptor antagonist” (J Med Chem, 2011)
# Active and inactive are the calls of the source. The rule behind the calls is not given here.
# Experiments:
# [1] = Inhibition of KV channel at 4 uM
# In short: (§1)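 Selectivity panel of 69 targets, test compound at 4 μM, a level set by aqueous solubility limits; percent inhibition recorded per target.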
# [2] = Inhibition of DHP calcium channel at 4 uM; in short: as §1
# [3] = Inhibition of GABA-B at 4 uM; in short: as §1
# hERG (KCNH2) = hERG (KCNH2) (Homo sapiens, UniProt Q12809); assay: Inhibition of human ERG expressed in african green monkey COS7 cells at 3 uM by electrophysiological assay; format: cell-based; settings: COS-7 cells (African green monkey) expressing human ERG
# [4] = Inhibition of phosphodiesterase 3 at 4 uM
# In short: (§2)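 Single-concentration screen within a 69-target selectivity panel. The test concentration was 4 μM, a level set by the compound's limited aqueous solubility.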
# [5] = Inhibition of protein kinase C at 4 uM; in short: as §2
# [6] = target: Corticotropin-releasing factor receptor 1 (Rattus norvegicus, UniProt P35353); assay: Displacement of [125I]-sauvagine from rat CRF-1 receptor expressed in rat cortical membrane after 2 hrs by scintillation counting; format: cell membranes
# In short: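 Displacement of [125I]-sauvagine binding from rat cortical membrane homogenate with increasing compound concentrations; Ki derived.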
# Rattus norvegicus [7] = assay: Toxicity in Sprague-Dawley rat assessed as effect on horizontal movement at 10 mg/kg, po measured after 3 hrs for 1 hr; format: organism-based; parameters: dose 10 mg/kg, route oral; settings: in vivo
# In short: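 Rats not habituated to the test environment, dosed orally at 3, 10 and 30 mg/kg. Spontaneous locomotor activity recorded after dosing: horizontal activity as movement time, plus vertical activity (rearing). Test run to exclude sedation.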
# [8] = target: Glucocorticoid receptor (Homo sapiens) (UniProt P04150); assay: Inhibition of glucocorticoid receptor at 4 uM; in short: as §2
# [9] = target: 5-hydroxytryptamine receptor 6 (Homo sapiens) (UniProt P50406); assay: Inhibition of Serotonin 5HT6 receptor at 4 uM; in short: as §2
# Rattus norvegicus [10] = assay: Decrease in restrained-stress induced […] release in plasma of po dosed Sprague-Dawley rat pretreated with compound for 3 hrs by radioimmunoassay; format: functional, organism-based
# In short: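 Rats orally pretreated, then restrained for 10 min to induce stress. Plasma ACTH measured and compared with vehicle/no-stress and vehicle/stress groups.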
# [11] = target: Beta-1 adrenergic receptor (Homo sapiens) (UniProt P08588); assay: Inhibition of adrenergic beta 1 receptor at 4 uM; in short: as §2
# [12] = Tmax in rat at 1 mg/kg, iv; format: ADME, organism-based; parameters: dose 1 mg/kg, route intravenous; settings: in vivo
# In short: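 Rat pharmacokinetics: compounds given iv (1 or 3 mg/kg) and po (5 or 10 mg/kg) in 2% Vitamin E TPGS (tocopheryl polyethylene glycol 1000 succinate). Plasma sampled over 24 h for Cmax, Tmax, AUC0–24 h, T1/2, clearance, Vss and oral bioavailability. Brain to plasma ratio also measured.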
# [13] = Inhibition of AMPA receptor at 4 uM; in short: as §1
# [14] = Inhibition of Neurotensin receptor at 4 uM; in short: as §2
# [15] = Half life in rat at 1 mg/kg, iv; format: ADME, organism-based; parameters: dose 1 mg/kg, route intravenous; settings: in vivo
# In short: (§3)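 Rat PK, intravenous arm of a paired iv/po study. Dosed in 2% Vitamin E TPGS (tocopheryl polyethylene glycol 1000 succinate). Parameters derived from plasma: Cmax, AUC0–24 h, terminal T1/2.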
# [16] = Inhibition of NMDA receptor at 4 uM; in short: as §1
# Rattus norvegicus [17] = assay: AUC (0 to 24 hrs) in rat at 1 mg/kg, iv; format: ADME, organism-based, Plasma; parameters: time < 24 hr, dose 1 mg/kg, route intravenous; settings: in vivo; in short: as §3
# Rattus norvegicus [18] = assay: Antihyperlocomotion activity in Wistar rat assessed as decrease in CRF-induced hyperlocomotion at 30 mg/kg, po administered 3 hrs before CRF challenge measured after 1 hr; format: functional, organism-based; parameters: dose 30 mg/kg
# In short: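 Rats received 0.3 μg CRF intracerebroventricularly, with oral pretreatment 3 h before in vehicle TPGS. Readout was movement time (locomotor activity), compared against TPGS/CRF controls.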
# [19] = target: D(1A) dopamine receptor (Homo sapiens) (UniProt P21728); assay: Inhibition of dopamine D1 receptor at 4 uM; in short: as §2
# [20] = target: 5-hydroxytryptamine receptor 2A (Homo sapiens) (UniProt P28223); assay: Inhibition of Serotonin 5HT2A receptor at 4 uM; in short: as §2
# Sequence of 5-hydroxytryptamine receptor 2A (Homo sapiens) (P28223 whole entry): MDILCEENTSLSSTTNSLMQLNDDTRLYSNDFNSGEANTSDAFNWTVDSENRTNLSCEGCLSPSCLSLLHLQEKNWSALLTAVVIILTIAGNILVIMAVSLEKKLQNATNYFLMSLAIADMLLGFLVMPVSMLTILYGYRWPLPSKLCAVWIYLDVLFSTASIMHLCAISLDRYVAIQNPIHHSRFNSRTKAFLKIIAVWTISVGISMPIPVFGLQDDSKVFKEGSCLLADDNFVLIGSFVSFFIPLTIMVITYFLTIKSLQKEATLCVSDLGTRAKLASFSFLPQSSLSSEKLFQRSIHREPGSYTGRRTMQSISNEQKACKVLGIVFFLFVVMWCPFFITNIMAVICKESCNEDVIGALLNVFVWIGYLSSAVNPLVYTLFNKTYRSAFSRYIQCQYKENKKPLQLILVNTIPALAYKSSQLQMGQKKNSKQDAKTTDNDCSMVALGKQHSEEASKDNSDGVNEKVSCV
# Sequence of 5-hydroxytryptamine receptor 6 (Homo sapiens) (P50406 whole entry): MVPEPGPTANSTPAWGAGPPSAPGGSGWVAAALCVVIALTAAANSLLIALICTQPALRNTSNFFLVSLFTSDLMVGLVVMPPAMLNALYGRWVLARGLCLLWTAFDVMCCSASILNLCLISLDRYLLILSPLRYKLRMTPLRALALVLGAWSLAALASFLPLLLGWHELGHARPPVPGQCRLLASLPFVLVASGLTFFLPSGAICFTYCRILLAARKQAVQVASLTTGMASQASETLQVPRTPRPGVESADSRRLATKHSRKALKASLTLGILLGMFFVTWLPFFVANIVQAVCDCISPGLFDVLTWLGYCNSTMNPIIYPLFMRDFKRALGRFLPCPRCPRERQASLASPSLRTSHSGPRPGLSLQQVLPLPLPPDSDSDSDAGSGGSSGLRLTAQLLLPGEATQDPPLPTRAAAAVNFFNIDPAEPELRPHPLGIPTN
# Sequence of Corticotropin-releasing factor receptor 1 (P35353 whole entry): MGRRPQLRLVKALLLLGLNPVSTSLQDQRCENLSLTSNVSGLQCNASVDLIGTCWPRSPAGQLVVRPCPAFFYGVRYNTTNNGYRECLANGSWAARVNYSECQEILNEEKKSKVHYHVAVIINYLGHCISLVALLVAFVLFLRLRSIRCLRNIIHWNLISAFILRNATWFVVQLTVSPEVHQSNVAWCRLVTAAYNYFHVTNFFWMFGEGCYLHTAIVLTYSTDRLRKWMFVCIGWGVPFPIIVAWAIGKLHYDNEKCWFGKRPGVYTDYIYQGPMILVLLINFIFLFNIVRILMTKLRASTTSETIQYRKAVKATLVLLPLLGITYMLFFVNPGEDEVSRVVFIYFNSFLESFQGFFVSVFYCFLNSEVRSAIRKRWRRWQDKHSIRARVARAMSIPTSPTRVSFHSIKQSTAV
# Sequence of D(1A) dopamine receptor (Homo sapiens) (P21728 whole entry): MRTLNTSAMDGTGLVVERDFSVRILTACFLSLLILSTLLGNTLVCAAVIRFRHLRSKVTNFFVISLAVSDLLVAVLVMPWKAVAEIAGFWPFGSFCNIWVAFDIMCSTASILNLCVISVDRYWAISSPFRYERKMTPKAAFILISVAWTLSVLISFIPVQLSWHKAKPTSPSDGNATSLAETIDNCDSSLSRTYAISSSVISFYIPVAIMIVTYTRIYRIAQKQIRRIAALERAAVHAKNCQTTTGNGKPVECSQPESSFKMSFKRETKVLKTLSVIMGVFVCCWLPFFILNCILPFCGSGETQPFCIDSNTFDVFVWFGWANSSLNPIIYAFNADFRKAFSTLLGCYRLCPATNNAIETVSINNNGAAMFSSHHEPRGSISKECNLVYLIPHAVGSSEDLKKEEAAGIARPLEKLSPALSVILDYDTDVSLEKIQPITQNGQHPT
# Sequence of Glucocorticoid receptor (Homo sapiens) (P04150 whole entry): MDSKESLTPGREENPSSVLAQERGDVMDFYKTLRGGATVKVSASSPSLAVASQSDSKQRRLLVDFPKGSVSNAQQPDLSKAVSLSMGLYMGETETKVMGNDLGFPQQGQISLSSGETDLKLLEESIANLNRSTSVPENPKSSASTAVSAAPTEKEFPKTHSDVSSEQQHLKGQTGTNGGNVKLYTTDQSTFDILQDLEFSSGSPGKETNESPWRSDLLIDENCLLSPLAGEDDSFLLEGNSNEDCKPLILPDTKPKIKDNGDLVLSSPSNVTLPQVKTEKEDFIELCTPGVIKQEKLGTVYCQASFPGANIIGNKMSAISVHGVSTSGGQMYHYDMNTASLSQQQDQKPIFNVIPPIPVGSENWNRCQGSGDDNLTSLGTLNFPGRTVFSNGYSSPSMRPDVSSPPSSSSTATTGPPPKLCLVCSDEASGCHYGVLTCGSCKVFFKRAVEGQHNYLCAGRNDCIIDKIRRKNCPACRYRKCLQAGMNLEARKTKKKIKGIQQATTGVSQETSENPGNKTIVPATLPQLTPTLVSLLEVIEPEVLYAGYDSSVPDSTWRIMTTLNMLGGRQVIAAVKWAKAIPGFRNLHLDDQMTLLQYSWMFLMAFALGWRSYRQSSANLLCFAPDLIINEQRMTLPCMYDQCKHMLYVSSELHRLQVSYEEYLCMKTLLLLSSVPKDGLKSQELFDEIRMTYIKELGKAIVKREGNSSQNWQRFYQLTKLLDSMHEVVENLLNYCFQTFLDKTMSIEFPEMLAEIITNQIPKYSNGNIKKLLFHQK
# Sequence of hERG (KCNH2) (Q12809 whole entry): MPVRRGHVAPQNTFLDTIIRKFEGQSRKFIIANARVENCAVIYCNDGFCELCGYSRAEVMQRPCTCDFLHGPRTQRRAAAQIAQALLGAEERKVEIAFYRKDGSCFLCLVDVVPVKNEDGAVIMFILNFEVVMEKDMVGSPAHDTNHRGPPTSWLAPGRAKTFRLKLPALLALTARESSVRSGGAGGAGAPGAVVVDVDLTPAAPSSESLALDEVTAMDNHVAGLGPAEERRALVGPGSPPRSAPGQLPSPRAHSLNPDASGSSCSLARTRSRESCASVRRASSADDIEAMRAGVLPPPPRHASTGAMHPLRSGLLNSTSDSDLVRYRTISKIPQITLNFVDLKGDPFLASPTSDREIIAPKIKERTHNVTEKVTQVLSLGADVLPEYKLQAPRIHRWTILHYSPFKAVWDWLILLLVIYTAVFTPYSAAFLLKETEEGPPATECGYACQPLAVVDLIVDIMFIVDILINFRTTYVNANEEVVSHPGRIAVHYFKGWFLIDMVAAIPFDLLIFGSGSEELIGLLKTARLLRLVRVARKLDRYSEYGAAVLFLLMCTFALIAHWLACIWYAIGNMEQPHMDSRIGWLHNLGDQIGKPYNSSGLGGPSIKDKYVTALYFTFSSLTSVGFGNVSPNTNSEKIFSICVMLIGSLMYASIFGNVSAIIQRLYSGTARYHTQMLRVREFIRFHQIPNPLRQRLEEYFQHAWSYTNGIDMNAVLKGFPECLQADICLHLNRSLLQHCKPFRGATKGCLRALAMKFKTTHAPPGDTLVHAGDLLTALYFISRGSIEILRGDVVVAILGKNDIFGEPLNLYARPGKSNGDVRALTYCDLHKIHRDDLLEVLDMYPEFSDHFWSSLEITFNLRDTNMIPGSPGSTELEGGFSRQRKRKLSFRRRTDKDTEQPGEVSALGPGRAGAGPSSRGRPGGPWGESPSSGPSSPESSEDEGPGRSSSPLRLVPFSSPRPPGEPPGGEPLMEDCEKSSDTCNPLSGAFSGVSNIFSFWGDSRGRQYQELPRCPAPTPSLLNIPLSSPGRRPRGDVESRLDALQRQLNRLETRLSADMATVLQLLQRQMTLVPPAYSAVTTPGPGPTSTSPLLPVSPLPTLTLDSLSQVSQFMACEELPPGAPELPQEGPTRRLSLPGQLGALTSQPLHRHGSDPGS
# Sequence of Beta-1 adrenergic receptor (Homo sapiens) (P08588 whole entry, looked up): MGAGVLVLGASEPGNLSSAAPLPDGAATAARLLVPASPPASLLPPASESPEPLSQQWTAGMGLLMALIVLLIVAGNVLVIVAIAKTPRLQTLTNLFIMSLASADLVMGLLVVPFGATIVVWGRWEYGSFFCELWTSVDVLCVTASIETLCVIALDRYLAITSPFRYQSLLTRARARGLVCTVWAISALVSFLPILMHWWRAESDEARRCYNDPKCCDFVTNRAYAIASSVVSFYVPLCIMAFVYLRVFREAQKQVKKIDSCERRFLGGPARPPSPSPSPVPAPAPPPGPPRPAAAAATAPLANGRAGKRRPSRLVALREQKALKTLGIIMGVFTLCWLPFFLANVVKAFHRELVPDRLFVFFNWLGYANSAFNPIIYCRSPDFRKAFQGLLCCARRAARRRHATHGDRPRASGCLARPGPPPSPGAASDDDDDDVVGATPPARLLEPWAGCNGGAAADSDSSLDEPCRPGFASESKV
smiles,measurement,setting,value
CCC(CC)Nc1nc(C)c(-c2ccc(OC(F)(F)F)cc2OC)nc1OC,inhibition,[1],> 16%
same,inhibition,[2],> 16%
same,inhibition,[3],> 16%
same,inhibition at 3 µM,hERG (KCNH2),17%
same,inhibition,[4],> 16%
same,inhibition,[5],> 16%
same,Ki,[6],9.8 nM
same,Activity,Rattus norvegicus [7],Non-toxic
same,inhibition,[8],> 16%
same,inhibition,[9],> 16%
same,Activity,Rattus norvegicus [10],Dose-dependent effect
same,inhibition,[11],> 16%
same,Tmax,[12],4 h
same,inhibition,[13],> 16%
same,inhibition,[14],> 16%
same,half-life,[15],8.4 h
same,inhibition,[16],> 16%
same,AUC,Rattus norvegicus [17],4499 ng·h/mL
same,Activity,Rattus norvegicus [18],Active
same,inhibition,[19],> 16%
same,inhibition,[20],> 16%
